# Experimental data published in PubChem BioAssay AID1899 (The Scripps Research Institute Molecular Screening Center, 2009).
# The campaign covered roughly 300,000 compounds. About 1,000 (0.33%) were called active. Many of the other results were omitted from the sample, so actives are more common in it than they were. Unmarked numbers belong to inactive results.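 The calls were made as follows: active = inhibition above the mean of all tested compounds plus 3 SD, set per screening campaign (cut at about 45% in these data); inactive = the rest.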
# Test system: HCV core protein (residues 1-106) dimerization
# Assay: blockers of core106 self-association – biochemical, TR-FRET, high-throughput, primary screen (AID 1899)
# Conditions: TR-FRET GST/Flag-core106 dimerization, 1536-well; at 5 µM; active compounds read high
# Summary of the method: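 System – GST-tagged and Flag-tagged HCV core protein residues 1-106 · Repeats – one well for each compound · Technique – TR-FRET 671 and 617 nm emission · Doses – one concentration, 5 µM, in 0.5% DMSO · Times – 4 h, 22.5 °C incubation · Also added – Eu donor and XL665 acceptor anti-tag antibodies · Measure – percent inhibition of core106 dimerization signal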
row,Structure (SMILES),inhibition
1,COc1cccc(N2C(=O)NC(=O)/C(=C\c3cn(C)c4ccccc34)C2=O)c1,-2.56%
2,Cc1cccc(N2C(=O)NC(=O)/C(=C\c3cnn(-c4ccccc4)c3)C2=O)c1,46.9% (active)
3,O=C1NC(=O)N(c2ccccc2)C(=O)/C1=C/c1ccc([N+](=O)[O-])s1,-5.13%
4,CSC1=NP(=S)(SC)N(C)c2nc3n(c21)CCC3 (stereo not given),8.93%
5,CN1C2C=C(N(C(=O)c3ccc(Cl)cc3)c3ccccc3)CC1CC2 (stereo not given),-2.38%
